According to ChEMBL document CHEMBL1121839, “Synthesis of spiro[isobenzofuran-1(3H),4'-piperidines] as potential central nervous system agents. 6. Synthesis, 13C NMR, and biological evaluation of cis- and trans-4-amino-3'-arylspiro[cyclohexane-1,1'(3'H)-isobenzofuran] derivatives” (1981):

How the values were obtained:
Format in all cases: functional
[1] = tested on: Mus musculus; assay: Inhibition of tetrabenazine-induced ptosis in mice following i.p. administration.; details: ip
In short: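 Male CD-1 mice, groups of five, received compound i.p.; tetrabenazine methanesulfonate 40 mg/kg i.p. followed 30 min later. After another 30 min, mice were housed singly and ptosis was scored (eyes closed 2, half open 1, open 0). ED50 and 95% confidence intervals came from linear regression of ptosis scores.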

[2] = tested on: Rattus norvegicus; assay: Percent potentiation of L-5-hydroxytryptophan-induced seizures (head-twitching) at 10 mg/kg i.p. in rats; details: route intraperitoneal
In short: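 Male Wistar rats, groups of six, got pargyline HCl 75 mg/kg s.c. 4 h before testing and test drug i.p. (10 mL/kg) 30 min before. L-5-hydroxytryptophan 1 mg/kg i.p. in distilled water was then given. Rats were observed 5 min later for head motion and coarse tremors; continuous forelimb clonus counted as potentiation, normalized as percent versus vehicle control.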

[3] = tested on: Rattus norvegicus; assay: Effective concentration required for potentiation of L-5-hydroxytryptophan-induced seizures (head-twitching) in rats (administered intraperitoneally); details: ip
In short: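 Male Wistar rats, groups of six, pretreated with pargyline HCl 75 mg/kg sc 4 h before testing. Test drug given ip (10 mL/kg) 30 min before testing, then L-5-hydroxytryptophan 1 mg/kg ip in distilled water. Head motion and coarse tremors were scored 5 min later, with continuous forelimb clonus counted as potentiation. Results are expressed as normalized percent potentiation versus vehicle control.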

Structure (SMILES) | ED50 [1] | Potentiation [2] | ED50 [3]
Cc1ccccc1C1O[C@]2(CC[C@@H](N(C)C)CC2)c2ccccc21 (stereo not given in full) | > 20 mg/kg | 0% | –
CN(C)[C@H]1CC[C@]2(CC1)OC(c1ccc(Cl)cc1)c1ccccc12 (stereo not given in full) | > 20 mg/kg | 0% | –
CN[C@H]1CC[C@@]2(CC1)OC(c1ccccc1)c1ccccc12 (stereo not given in full) | > 20 mg/kg | 50% | –
CN[C@H]1CC[C@]2(CC1)OC(c1ccc(F)cc1)c1ccccc12 (stereo not given in full) | 20 mg/kg | 0% | –
CN(C)[C@H]1CC[C@]2(CC1)OC(C)(c1ccccc1)c1ccccc12 (stereo not given in full) | > 20 mg/kg | 0% | –
CCC1(c2ccccc2)O[C@]2(CC[C@@H](N(C)C)CC2)c2ccccc21 (stereo not given in full) | > 20 mg/kg | 0% | –
CC1O[C@]2(CC[C@@H](N(C)C)CC2)c2ccccc21 (stereo not given in full) | 20 mg/kg | 0% | –
CN(C)[C@H]1CC[C@]2(CC1)OC(c1ccccc1)c1ccccc12 (stereo not given in full) | 3.7 mg/kg | 50% | –
CN(C)CCC=C1c2ccccc2CCc2ccccc21 [AMITRIPTYLINE] | 1.5 mg/kg | – | 7.1 mg/kg
CN(C)[C@H]1CC[C@@]2(CC1)OC(c1ccccc1)c1ccccc12 (stereo not given in full) | > 20 mg/kg | 0% | –
CN(C)[C@H]1CC[C@]2(CC1)OC(c1ccc(F)cc1)c1ccccc12 (stereo not given in full) | 8.4 mg/kg | 50% | –
CN[C@H]1CC[C@]2(CC1)OC(c1ccc(Cl)cc1)c1ccccc12 (stereo not given in full) | > 20 mg/kg | 0% | –
Cc1ccc(C2O[C@]3(CC[C@@H](N(C)C)CC3)c3ccccc32)cc1 (stereo not given in full) | > 20 mg/kg | 33% | –
CN[C@H]1CC[C@]2(CC1)OC(c1ccccc1C)c1ccccc12 (stereo not given in full) | > 20 mg/kg | 50% | –
CN(C)[C@H]1CC[C@]2(CC1)OCc1ccccc12 | > 20 mg/kg | 0% | –
CCCC1(c2ccccc2)O[C@]2(CC[C@@H](N(C)C)CC2)c2ccccc21 (stereo not given in full) | > 20 mg/kg | 0% | –
CNCCCN1c2ccccc2CCc2ccccc21 [DESIPRAMINE] | 0.3 mg/kg | – | –
CN[C@H]1CC[C@]2(CC1)OC(c1ccccc1)c1ccccc12 (stereo not given in full) | 2 mg/kg | 0% | –
